Assay results published in ChEMBL document CHEMBL1811827, “Novel nonsecosteroidal vitamin D3 carboxylic acid analogs for osteoporosis, and SAR analysis” (Bioorg Med Chem, 2011).

Tests used:
[1] = molecular target: T1, Vitamin D3 receptor (Homo sapiens) (UniProt P11473); test: Agonist activity at human VDR in human MG63 cells assessed as stimulation of VDRE-mediated luciferase reporter gene activity relative to 1,25(OH)2D3; format: functional, cell-based; set-up: concentration or dose not given beside the values; settings: MG-63
T1 sequence (whole entry): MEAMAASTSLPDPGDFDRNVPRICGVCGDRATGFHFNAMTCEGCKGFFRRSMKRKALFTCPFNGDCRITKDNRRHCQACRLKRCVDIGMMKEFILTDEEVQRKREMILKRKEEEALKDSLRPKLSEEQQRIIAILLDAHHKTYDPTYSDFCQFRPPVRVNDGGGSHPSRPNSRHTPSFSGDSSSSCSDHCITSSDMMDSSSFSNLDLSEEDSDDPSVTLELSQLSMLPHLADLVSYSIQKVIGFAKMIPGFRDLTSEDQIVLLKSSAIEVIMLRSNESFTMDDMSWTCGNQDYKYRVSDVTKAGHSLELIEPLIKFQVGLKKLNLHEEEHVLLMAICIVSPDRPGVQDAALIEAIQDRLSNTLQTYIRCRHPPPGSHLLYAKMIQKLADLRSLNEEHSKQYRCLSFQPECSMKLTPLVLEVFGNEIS

[2] = molecular target: T1, Vitamin D3 receptor (Homo sapiens); test: Agonist activity at human VDR in human MG63 cells assessed as stimulation of osteocalcin production by enzyme immunoassay relative to 1,25(OH)2D3; format: functional, cell-based; set-up: concentration or dose not given beside the values; settings: MG-63
[3] = AUC (infinity) in Sprague-Dawley rat at 100 ug/kg, iv; format: ADME, organism-based; set-up: dose 100 ug/kg, time infinity, route intravenous; settings: plasma, 0.1 mg/kg
How it was run: (§1)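 Rats given 100 µg/kg orally or intravenously; F, T1/2, Cmax, AUCinf, MRT and total clearance derived.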

[4] = Half life in Sprague-Dawley rat at 100 ug/kg, iv; format: ADME, organism-based; settings: in vivo, 0.1 mg/kg; how it was run: as §1
[5] = Total clearance in Sprague-Dawley rat at 100 ug/kg, po; format: ADME, organism-based; settings: in vivo, 0.1 mg/kg; how it was run: as §1
[6] = Half life in Sprague-Dawley rat at 100 ug/kg, po; format: ADME, organism-based; settings: in vivo, 0.1 mg/kg; how it was run: as §1
[7] = AUC (infinity) in Sprague-Dawley rat at 100 ug/kg, po; format: ADME, organism-based; set-up: dose 100 ug/kg, time infinity, route oral; settings: plasma, 0.1 mg/kg; how it was run: as §1
[8] = Mean residence time in Sprague-Dawley rat at 100 ug/kg, iv; format: ADME, organism-based; settings: in vivo, 0.1 mg/kg; how it was run: as §1
[9] = Cmax in Sprague-Dawley rat at 100 ug/kg, po; format: ADME, organism-based; set-up: dose 100 ug/kg, route oral; settings: in vivo, 0.1 mg/kg; how it was run: as §1
[10] = Mean residence time in Sprague-Dawley rat at 100 ug/kg, po; format: ADME, organism-based; settings: in vivo, 0.1 mg/kg; how it was run: as §1
[11] = Total clearance in Sprague-Dawley rat at 100 ug/kg, iv; format: ADME, organism-based; settings: in vivo, 0.1 mg/kg; how it was run: as §1
[12] = Oral bioavailability in Sprague-Dawley rat at 100 ug/kg; format: ADME, organism-based; settings: in vivo, 0.1 mg/kg; how it was run: as §1
Rattus norvegicus [13] = test: Prevention of bone mineral density loss in ovariectomized Sprague-Dawley rat osteoporosis model administered orally once daily for 5 times per week; format: functional, organism-based
How it was run: (§2)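 Female Sprague–Dawley rats, 8 weeks old, ovariectomized or sham-operated; from one day post-surgery, OVX groups (n = 8) given 0.22, 0.67 or 2.0 µg/kg orally in MCT vehicle (1 mL/kg), five times per week for 4 weeks. 24 h after last dose, serum calcium by autoanalyzer and distal femur BMD by dual-energy X-ray absorptiometry.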

Rattus norvegicus [14] = test: Toxicity in ovariectomized Sprague-Dawley rat osteoporosis model assessed as induction of hypercalcemia at 2 ug/kg, po administered once daily for 5 times per week; format: organism-based; settings: in vivo, 0.002 mg/kg; how it was run: as §2
Rattus norvegicus [15] = test: Toxicity in ovariectomized Sprague-Dawley rat osteoporosis model assessed as induction of hypercalcemia at […], po administered once daily for 5 times per week; format: organism-based; settings: in vivo
Rattus norvegicus [16] = test: Toxicity in ovariectomized Sprague-Dawley rat osteoporosis model assessed as body weight loss at 2 ug/kg, po administered once daily for 5 times per week; format: organism-based; settings: in vivo, 0.002 mg/kg
Rattus norvegicus [17] = test: Toxicity in ovariectomized Sprague-Dawley rat osteoporosis model assessed as body weight loss at […], po administered once daily for 5 times per week; format: organism-based; settings: in vivo

## CCC(CC)(c1ccc(OCC(=O)O)c(C)c1)c1ccc(OCC(O)C(C)(C)C)c(C)c1 (racemic)
[1]
  Activity: 1.4%
[2]
  Activity: < 13%

## CCC(CC)(c1ccc(OCCC(=O)O)c(C)c1)c1ccc(OCC(O)C(C)(C)C)c(C)c1 (racemic)
[1]
  Activity: 6.2%
[2]
  Activity: 49%

## CCC(CC)(c1ccc(CCC(O)C(C)(C)C)c(C)c1)c1ccc(OCCCCC(=O)O)c(C)c1 (racemic)
[1]
  Activity: 31%
[2]
  Activity: 368%

## CCC(CC)(c1ccc(CCC(O)C(C)(C)C)c(C)c1)c1ccc(OC[C@@H](O)CCC(=O)O)c(C)c1 (mixture of isomers)
[1]
  Activity: 52%
[2]
  Activity: 68%

## CCC(CC)(c1ccc(OCCCCC(=O)O)c(C)c1)c1ccc(OCC(O)C(C)(C)C)c(C)c1 (racemic)
[3]
  AUC(0-inf): 32.9 ng·h/mL
[4]
  half-life: 1.3 h
[5]
  CL/F: 156 mL/min/kg
[6]
  half-life: 3.1 h
[7]
  AUC(0-inf): 10.9 ng·h/mL
[8]
  MRT: 0.5 h
[9]
  Cmax: 3.6 ng/mL
[1]
  Activity: 19%
[10]
  MRT: 3.8 h
[2]
  Activity: 205%
[11]
  clearance: 50.9 mL/min/kg
[12]
  bioavailability: 33%

## CCC(CC)(c1ccc(OCC(O)C(C)(C)C)c(C)c1)c1ccc(OC[C@@H](O)CCC(=O)O)c(C)c1 (mixture of isomers)
[3]
  AUC(0-inf): 1150 ng·h/mL
[4]
  half-life: 10.6 h
[5]
  CL/F: 11.5 mL/min/kg
[6]
  half-life: 8 h
Rattus norvegicus [13]
  inhibition: Dose-dependent effect
[7]
  AUC(0-inf): 151 ng·h/mL
[8]
  MRT: 9.2 h
[9]
  Cmax: 11.6 ng/mL
[1]
  Activity: 20%
Rattus norvegicus [14]
  Activity: Toxic
[10]
  MRT: 12.3 h
Rattus norvegicus [15]
  Activity: Non-toxic
Rattus norvegicus [16]
  Activity: Toxic
[2]
  Activity: 484%
[11]
  clearance: 1.47 mL/min/kg
[12]
  bioavailability: 13%
Rattus norvegicus [17]
  Activity: Non-toxic

## CCC(CC)(c1ccc(OCCCC(=O)O)c(C)c1)c1ccc(OCC(O)C(C)(C)C)c(C)c1 (racemic)
[1]
  Activity: 2.6%
[2]
  Activity: < 13%

## CCC(CC)(c1ccc(CCC(O)C(C)(C)C)c(C)c1)c1ccc(OCCCCCCC(=O)O)c(C)c1 (racemic)
[1]
  Activity: 2.2%
[2]
  Activity: 9.3%

## CCC(CC)(c1ccc(CCC(O)C(C)(C)C)c(C)c1)c1ccc(OCCCCCC(=O)O)c(C)c1 (racemic)
[1]
  Activity: 16%
[2]
  Activity: 168%
